# Experimental data reported in ChEMBL document CHEMBL1123950, “N-(Retinoyl)amino acids. Synthesis and chemopreventive activity in vitro” (1988).
# pEC50: −log10 of the molar value.
# Legend:
# [1] = system: Cricetinae gen. sp.; test: Cultures with severe degree of squamous metaplasia at a conc of 10e-9 M; format: functional, Cricetulus griseus
# In short: (§1)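 Tracheas from 29-31-day-old hamsters fed a vitamin A free diet; cultured in serum-free CMRL 1066 (insulin 1.0 μg/mL, hydrocortisone hemisuccinate 0.1 μg/mL, glutamine 2 mM, Garamycin 50 μg/mL), 50% O2/45% N2/5% CO2, rocked, 36 °C. Retinoid-free 3 days, then retinoid in DMSO (final 0.1%) for 7 days; medium and gas changed three times. Formalin-fixed day 10; squamous metaplasia graded: mild 2-10%, marked 10-40%, severe >40%.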
# [2] = system: Cricetinae gen. sp.; test: Cultures with mild degree of squamous metaplasia at a conc of 10e-11 M; format: functional, Cricetulus griseus; in short: as §1
# [3] = system: Cricetinae gen. sp.; test: Cultures with no evidence of squamous metaplasia at a conc of 10e-10 M; format: functional, Cricetulus griseus; in short: as §1
# [4] = system: Cricetinae gen. sp.; test: Cultures with minimal degree of squamous metaplasia at a conc of 10e-8 M; format: functional, Cricetulus griseus; in short: as §1
# [5] = system: Cricetinae gen. sp.; test: Cultures with marked degree of squamous metaplasia at a conc of 10e-9 M; format: functional, Cricetulus griseus; in short: as §1
# [6] = system: Cricetinae gen. sp.; test: Cultures with minimal degree of squamous metaplasia at a conc of 10e-10 M; format: functional, Cricetulus griseus; in short: as §1
# [7] = system: Cricetinae gen. sp.; test: Reversal of keratinization in vitamin A deficient hamster trachea culture at a conc of 10e-8 M; format: functional, Cricetulus griseus; details: read-out: ED50 (the source's name)
# In short: (§2)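 Tracheas from 29-31-day-old hamsters kept on a vitamin A free diet, cultured in serum-free CMRL 1066 (insulin 1.0 μg/mL, hydrocortisone hemisuccinate 0.1 μg/mL, glutamine 2 mM, Garamycin 50 μg/mL), 50% O2/45% N2/5% CO2, rocked at 36 °C. Retinoid-free for 3 days, then retinoid in DMSO (0.1% final) for 7 days. Fixed in formalin; squamous metaplasia graded mild 2-10%, marked 10-40%, severe >40%.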
# [8] = system: Cricetinae gen. sp.; test: Cultures with severe degree of squamous metaplasia at a conc of 10e-8 M; format: functional, Cricetulus griseus; in short: as §1
# [9] = system: Cricetinae gen. sp.; test: Cultures with severe degree of squamous metaplasia at a conc of 10e-11 M; format: functional, Cricetulus griseus; in short: as §1
# [10] = system: Cricetinae gen. sp.; test: Cultures with no evidence of squamous metaplasia at a conc of 10e-8 M; format: functional, Cricetulus griseus; in short: as §1
# [11] = system: Cricetinae gen. sp.; test: Cultures with mild degree of squamous metaplasia at a conc of 10e-10 M; format: functional, Cricetulus griseus; in short: as §1
# [12] = system: Cricetinae gen. sp.; test: Cultures with minimal degree of squamous metaplasia at a conc of 10e-11 M; format: functional, Cricetulus griseus; in short: as §1
# [13] = system: Cricetinae gen. sp.; test: Cultures with no evidence of squamous metaplasia at a conc of 10e-9 M; format: functional, Cricetulus griseus; in short: as §1
# [14] = system: Cricetinae gen. sp.; test: Cultures with minimal degree of squamous metaplasia at a conc of 10e-9 M; format: functional, Cricetulus griseus; in short: as §1
# [15] = system: Cricetinae gen. sp.; test: Cultures with severe degree of squamous metaplasia at a conc of 10e-10 M; format: functional, Cricetulus griseus; in short: as §1
# [16] = system: Cricetinae gen. sp.; test: Cultures with marked degree of squamous metaplasia at a conc of 10e-8 M; format: functional, Cricetulus griseus; in short: as §1
# [17] = system: Cricetinae gen. sp.; test: Cultures with mild degree of squamous metaplasia at a conc of 10e-9 M; format: functional, Cricetulus griseus; in short: as §1
# [18] = system: Cricetinae gen. sp.; test: Cultures with marked degree of squamous metaplasia at a conc of 10e-10 M; format: functional, Cricetulus griseus; in short: as §1
# [19] = system: Cricetinae gen. sp.; test: Cultures with no evidence of squamous metaplasia at a conc of 10e-11 M; format: functional, Cricetulus griseus; in short: as §1
# [20] = system: Cricetinae gen. sp.; test: Cultures with mild degree of squamous metaplasia at a conc of 10e-8 M; format: functional, Cricetulus griseus; in short: as §1
# [21] = system: Cricetinae gen. sp.; test: Cultures with marked degree of squamous metaplasia at a conc of 10e-11 M; format: functional; in short: as §1
# [22] = system: Cricetinae gen. sp.; test: Reversal of keratinization in vitamin A deficient hamster trachea culture; format: functional, Cricetulus griseus; details: read-out: ED50 (the source's name); in short: as §2
# [23] = system: L1210; test: Inhibition of proliferation of L1210 cells in culture at a conc 10 ug/mL; format: functional, Mus musculus; set-up: scale not given: the % may be the effect or the level left
# In short: (§3)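 L1210 suspension of about 10⁵ cells treated with retinoid at 1-40 μg/mL, 37 °C for 48 h; cells counted at 0 and 48 h, three cultures averaged per concentration. % of control = 100 × (treated 48 h − 0 h count)/(control 48 h − 0 h count).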
# [24] = system: L1210; test: Inhibition of proliferation of L1210 cells in culture at a conc 20 ug/mL; format: functional, Mus musculus; set-up: scale not given: the % may be the effect or the level left; in short: as §3
# [25] = system: HEp-2; test: Viability of human epidermoid carcinoma cells (H.Ep-2) at a conc 40 ug/mL; format: functional
# In short: (§4)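 Human epidermoid carcinoma H.Ep.-2 cells, clone-colony viability assay with retinoid at 1-40 μg/mL; incubated 37 °C for 12 days, stained, colonies counted. % of control = 100 × treated colonies/control colonies.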
# [26] = system: HEp-2; test: Viability of human epidermoid carcinoma cells (H.Ep-2) at a conc 20 ug/mL; format: functional; in short: as §4
# [27] = system: L1210; test: Inhibition of proliferation of L1210 cells in culture at a conc 1 ug/mL; format: functional, Mus musculus; set-up: scale not given: the % may be the effect or the level left; in short: as §3
# [28] = system: HEp-2; test: Viability of human epidermoid carcinoma cells (H.Ep-2) at a conc 1 ug/mL; format: functional; in short: as §4
# [29] = system: HEp-2; test: Viability of human epidermoid carcinoma cells (H.Ep-2) at a conc 10 ug/mL; format: functional; in short: as §4
# [30] = system: HEp-2; test: Viability of human epidermoid carcinoma cells (H.Ep-2) at a concentration 10 ug/mL; format: functional; in short: as §4
# [31] = system: Cricetinae gen. sp.; test: Cultures with mild degree of squamous metaplasia at a concentration of 10e-8 M; format: functional, Cricetulus griseus; in short: as §1
# [32] = system: Cricetinae gen. sp.; test: Cultures with minimal degree of squamous metaplasia at a concentration of 10e-11; format: functional, Cricetulus griseus; in short: as §1
# [33] = system: L1210; test: Inhibition of proliferation of L1210 cells in culture at a concentration 1 ug/mL; format: functional, Mus musculus; set-up: scale not given: the % may be the effect or the level left; in short: as §3
# [34] = system: L1210; test: Inhibition of proliferation of L1210 cells in culture at a concentration 20 ug/mL; format: functional, Mus musculus; set-up: scale not given: the % may be the effect or the level left; in short: as §3
# [35] = system: Cricetinae gen. sp.; test: Cultures with no evidence of squamous metaplasia at a concentration of 10e-10; format: functional, Cricetulus griseus; in short: as §1
# [36] = system: Cricetinae gen. sp.; test: Cultures with minimal degree of squamous metaplasia at a concentration of 10e-8 M; format: functional, Cricetulus griseus; in short: as §1
# [37] = system: Cricetinae gen. sp.; test: Cultures with marked degree of squamous metaplasia at a concentration of 10e-10; format: functional, Cricetulus griseus; in short: as §1
# [38] = system: Cricetinae gen. sp.; test: Cultures with severe degree of squamous metaplasia at a concentration of 10e-11; format: functional, Cricetulus griseus; in short: as §2
# [39] = system: Cricetinae gen. sp.; test: Cultures with no evidence of squamous metaplasia at a concentration of 10e-11; format: functional, Cricetulus griseus; in short: as §1
# [40] = system: Cricetinae gen. sp.; test: Cultures with mild degree of squamous metaplasia at a concentration of 10e-10; format: functional, Cricetulus griseus; in short: as §1
# [41] = system: L1210; test: Inhibition of proliferation of L1210 cells in culture at a concentration 10 ug/mL; format: functional, Mus musculus; set-up: scale not given: the % may be the effect or the level left; in short: as §3
# [42] = system: Cricetinae gen. sp.; test: Cultures with minimal degree of squamous metaplasia at a concentration of 10e-9; format: functional, Cricetulus griseus; in short: as §1
# [43] = system: Cricetinae gen. sp.; test: Cultures with severe degree of squamous metaplasia at a concentration of 10e-8 M; format: functional, Cricetulus griseus; in short: as §2
# [44] = system: Cricetinae gen. sp.; test: Cultures with no evidence of squamous metaplasia at a concentration of 10e-9; format: functional, Cricetulus griseus; in short: as §1
# [45] = system: Cricetinae gen. sp.; test: Cultures with severe degree of squamous metaplasia at a concentration of 10e-10; format: functional, Cricetulus griseus; in short: as §1
# [46] = system: Cricetinae gen. sp.; test: Cultures with mild degree of squamous metaplasia at a concentration of 10e-11; format: functional, Cricetulus griseus; in short: as §1
# [47] = system: Cricetinae gen. sp.; test: Cultures with mild degree of squamous metaplasia at a concentration of 10e-9; format: functional, Cricetulus griseus; in short: as §1
# [48] = system: Cricetinae gen. sp.; test: Cultures with minimal degree of squamous metaplasia at a concentration of 10e-10; format: functional, Cricetulus griseus; in short: as §1
# [49] = system: Cricetinae gen. sp.; test: Cultures with severe degree of squamous metaplasia at a concentration of 10e-9; format: functional, Cricetulus griseus; in short: as §2
# [50] = system: HEp-2; test: Viability of human epidermoid carcinoma cells (H.Ep-2) at a concentration 1 ug/mL; format: functional; in short: as §4
# [51] = system: Cricetinae gen. sp.; test: Cultures with marked degree of squamous metaplasia at a concentration of 10e-8 M; format: functional, Cricetulus griseus; in short: as §1
# [52] = system: Cricetinae gen. sp.; test: Reversal of keratinization in vitamin A deficient hamster trachea culture at a concentration of 10e-8 M; format: functional, Cricetulus griseus; details: read-out: ED50 (the source's name); in short: as §2
# [53] = system: HEp-2; test: Viability of human epidermoid carcinoma cells (H.Ep-2) at a concentration 40 ug/mL; format: functional; in short: as §4
# [54] = system: HEp-2; test: Viability of human epidermoid carcinoma cells (H.Ep-2) at a concentration 20 ug/mL; format: functional; in short: as §4
# [55] = system: Cricetinae gen. sp.; test: Cultures with no evidence of squamous metaplasia at a concentration of 10e-8 M; format: functional, Cricetulus griseus; in short: as §1
# [56] = system: Cricetinae gen. sp.; test: Cultures with marked degree of squamous metaplasia at a concentration of 10e-11; format: functional, Cricetulus griseus; in short: as §1
# [57] = system: Cricetinae gen. sp.; test: Cultures with marked degree of squamous metaplasia at a concentration of 10e-9; format: functional, Cricetulus griseus; in short: as §1
structure (smiles),measurement,setting,value
CC1=C(/C=C/C(C)=C/C=C/C(C)=C\C(=O)NC(CC(C)C)C(=O)O)C(C)(C)CCC1 (stereo not drawn),Culture,[1],0%
same,Culture,[2],0%
same,Culture,[3],29%
same,Culture,[4],0%
same,Culture,[5],14%
same,Culture,[6],0%
same,pEC50,[7],9.30
same,Culture,[8],0%
same,Culture,[9],17%
same,Culture,[10],72%
same,Culture,[11],14%
same,Culture,[12],0%
same,Culture,[13],57%
same,Culture,[14],0%
same,Culture,[15],0%
same,Culture,[16],14%
same,Culture,[17],29%
same,Culture,[18],57%
same,Culture,[19],33%
same,Culture,[20],14%
same,Culture,[21],50%
CC1=C(/C=C/C(C)=C/C=C/C(C)=C/C(=O)Nc2ccc(O)cc2)C(C)(C)CCC1 [FENRETINIDE],pEC50,[22],9.52
CCNC(=O)\C=C(C)/C=C/C=C(C)/C=C/C1=C(C)CCCC1(C)C,pEC50,[22],9.52
same,Control,[23],77%
same,Control,[24],54%
same,Control,[25],15%
same,Control,[26],10%
same,Control,[27],84%
same,Control,[28],59%
same,Control,[29],13%
CC1=C(/C=C/C(C)=C/C=C/C(C)=C/C(=O)NC(CC(C)C)C(=O)O)C(C)(C)CCC1 (stereo not drawn),Control,[30],29%
same,Culture,[31],4%
same,Culture,[32],0%
same,Control,[33],95%
same,Control,[34],20%
same,Culture,[35],48%
same,Culture,[36],0%
same,Culture,[37],32%
same,Culture,[38],14%
same,Culture,[39],14%
same,Culture,[40],16%
same,Control,[41],62%
same,Culture,[42],0%
same,Culture,[43],0%
same,Culture,[44],87%
same,Culture,[45],4%
same,Culture,[46],14%
same,Culture,[47],4%
same,Culture,[48],0%
same,Culture,[49],0%
same,Control,[50],73%
same,Culture,[51],0%
same,pEC50,[52],10.00
same,Control,[53],25%
same,Control,[54],14%
same,Culture,[55],96%
same,Culture,[56],58%
same,Culture,[57],9%
